Measured values published in ChEMBL document CHEMBL3351896, “Small Molecule that Reverses Dexamethasone Resistance in T-cell Acute Lymphoblastic Leukemia (T-ALL)” (ACS Med Chem Lett, 2014).
Calls of active or inactive are those of the source. The calls are words filed in the database; no cut-off is given here.

Experiments:
Type in all cases: functional, cell-based
CUTLL1 [1] = assay: Effect on ATAD2 gene expression in human CUTLL1 cells in presence of 1 uM dexamethasone at 30 uM after 24 hrs by microarray method
In short: (§1)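 CUTLL1 T-ALL cells exposed 24 h to vehicle (DMSO), dexamethasone alone (1 μM), test agent alone (30 μM), or dexamethasone (1 μM) plus test agent (30 μM), in triplicate. Expression profiled by microarray. Leading-edge genes from GSEA were compared between the dexamethasone-plus-agent and dexamethasone-alone groups, using glucocorticoid-regulated gene sets from ALL patients on glucocorticoid therapy.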

CUTLL1 [2] = assay: Effect on ZFP36L2 gene expression in human CUTLL1 cells in absence of 1 uM dexamethasone at 30 uM after 24 hrs by microarray method
In short: (§2)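 Human CUTLL1 T-ALL cells exposed for 24 h to vehicle (DMSO), dexamethasone alone (1 μM), test compound alone (30 μM), or dexamethasone 1 μM plus compound 30 μM, each in triplicate. Expression profiled by microarray. Glucocorticoid-regulated gene sets from ALL patients on glucocorticoid therapy scored by GSEA. Leading-edge genes compared between the combination and dexamethasone alone.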

CUTLL1 [3] = assay: Effect on NHP2 gene expression in human CUTLL1 cells in absence of 1 uM dexamethasone at 30 uM after 24 hrs by microarray method; in short: as §1
CUTLL1 [4] = assay: Effect on PFAS gene expression in human CUTLL1 cells in absence of 1 uM dexamethasone at 30 uM after 24 hrs by microarray method; in short: as §2
CUTLL1 [5] = assay: Effect on USP1 gene expression in human CUTLL1 cells in presence of 1 uM dexamethasone at 30 uM after 24 hrs by microarray method; in short: as §2
CUTLL1 [6] = assay: Effect on RPS14 gene expression in human CUTLL1 cells in presence of 1 uM dexamethasone at 30 uM after 24 hrs by microarray method; in short: as §2
CUTLL1 [7] = assay: Effect on RAD51AP1 gene expression in human CUTLL1 cells in absence of 1 uM dexamethasone at 30 uM after 24 hrs by microarray method; in short: as §2
CUTLL1 [8] = assay: Growth inhibition of human CUTLL1 cells at 50 uM in presence of erastin after 48 hrs by alamar blue assay
CUTLL1 [9] = assay: Growth inhibition of human CUTLL1 cells with high GR expression levels at 50 uM after 48 hrs by alamar blue assay
In short: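 Human CUTLL1 T-ALL cells engineered to express high (overexpressed) or low (knockdown) glucocorticoid receptor levels. Exposed to compound alone or with 1 μM dexamethasone. Alamar blue growth inhibition read after 48 h.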

CUTLL1 [10] = assay: Effect on E2F7 gene expression in human CUTLL1 cells in presence of 1 uM dexamethasone at 30 uM after 24 hrs by microarray method; in short: as §1
CUTLL1 [11] = assay: Effect on DSCC1 gene expression in human CUTLL1 cells in absence of 1 uM dexamethasone at 30 uM after 24 hrs by microarray method; in short: as §1
CUTLL1 [12] = assay: Effect on DDIT4 gene expression in human CUTLL1 cells in presence of 1 uM dexamethasone at 30 uM after 24 hrs by microarray method; in short: as §1
CUTLL1 [13] = assay: Growth inhibition of human CUTLL1 cells at 50 uM in presence of staurosporine after 48 hrs by alamar blue assay
CUTLL1 [14] = assay: Effect on TSC22D3 gene expression in human CUTLL1 cells in presence of 1 uM dexamethasone at 30 uM after 24 hrs by microarray method; in short: as §2
CUTLL1 [15] = assay: Effect on FEN1 gene expression in human CUTLL1 cells in presence of 1 uM dexamethasone at 30 uM after 24 hrs by microarray method; in short: as §1
CUTLL1 [16] = assay: Effect on TK1 gene expression in human CUTLL1 cells in absence of 1 uM dexamethasone at 30 uM after 24 hrs by microarray method; in short: as §2
CUTLL1 [17] = assay: Effect on E2F7 gene expression in human CUTLL1 cells in absence of 1 uM dexamethasone at 30 uM after 24 hrs by microarray method; in short: as §1
CUTLL1 [18] = assay: Effect on APITD1 gene expression in human CUTLL1 cells in presence of 1 uM dexamethasone at 30 uM after 24 hrs by microarray method; in short: as §1
CUTLL1 [19] = assay: Effect on TIPIN gene expression in human CUTLL1 cells in absence of 1 uM dexamethasone at 30 uM after 24 hrs by microarray method; in short: as §2
CUTLL1 [20] = assay: Effect on SPC25 gene expression in human CUTLL1 cells in absence of 1 uM dexamethasone at 30 uM after 24 hrs by microarray method; in short: as §2
CUTLL1 [21] = assay: Effect on PCNA gene expression in human CUTLL1 cells in presence of 1 uM dexamethasone at 30 uM after 24 hrs by microarray method; in short: as §2
[22] = Growth inhibition of human CUTLL1 cells in absence of 1 uM dexamethasone after 48 hrs by alamar blue assay; settings: CUTLL1, 48 h
In short: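 CUTLL1 cells given compound alone or with dexamethasone 1 μM. Growth inhibition measured by alamar blue after 48 h.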

CUTLL1 [23] = assay: Effect on TIPIN gene expression in human CUTLL1 cells in presence of 1 uM dexamethasone at 30 uM after 24 hrs by microarray method; in short: as §2
CUTLL1 [24] = assay: Effect on TIFA gene expression in human CUTLL1 cells in presence of 1 uM dexamethasone at 30 uM after 24 hrs by microarray method; in short: as §2
CUTLL1 [25] = assay: Effect on MCM10 gene expression in human CUTLL1 cells in presence of 1 uM dexamethasone at 30 uM after 24 hrs by microarray method; in short: as §1
CUTLL1 [26] = assay: Growth inhibition of human CUTLL1 cells at 50 uM in presence of camptothecin after 48 hrs by alamar blue assay
CUTLL1 [27] = assay: Effect on FKBP5 gene expression in human CUTLL1 cells in presence of 1 uM dexamethasone at 30 uM after 24 hrs by microarray method; in short: as §1
CUTLL1 [28] = assay: Growth inhibition of human CUTLL1 cells at 50 uM in presence of taxol after 48 hrs by alamar blue assay
CUTLL1 [29] = assay: Effect on BRCA1 gene expression in human CUTLL1 cells in presence of 1 uM dexamethasone at 30 uM after 24 hrs by microarray method; in short: as §1
CUTLL1 [30] = assay: Effect on NXT1 gene expression in human CUTLL1 cells in presence of 1 uM dexamethasone at 30 uM after 24 hrs by microarray method; in short: as §1
CUTLL1 [31] = assay: Effect on SMC2 gene expression in human CUTLL1 cells in presence of 1 uM dexamethasone at 30 uM after 24 hrs by microarray method; in short: as §2
CUTLL1 [32] = assay: Effect on CDT1 gene expression in human CUTLL1 cells in absence of 1 uM dexamethasone at 30 uM after 24 hrs by microarray method; in short: as §1
CUTLL1 [33] = assay: Effect on RRM1 gene expression in human CUTLL1 cells in absence of 1 uM dexamethasone at 30 uM after 24 hrs by microarray method; in short: as §2
CUTLL1 [34] = assay: Effect on MCM4 gene expression in human CUTLL1 cells in presence of 1 uM dexamethasone at 30 uM after 24 hrs by microarray method; in short: as §1
CUTLL1 [35] = assay: Effect on RUVBL1 gene expression in human CUTLL1 cells in absence of 1 uM dexamethasone at 30 uM after 24 hrs by microarray method; in short: as §2

Nc1ncc(-c2ccncc2)c(C2CC2)n1
Activity (CUTLL1 [1]): Active
Activity (CUTLL1 [2]): inactive
Activity (CUTLL1 [3]): inactive
Activity (CUTLL1 [4]): inactive
Activity (CUTLL1 [5]): Active
Activity (CUTLL1 [6]): Active
Activity (CUTLL1 [7]): inactive
growth inhibition (GI) (CUTLL1 [8]): inactive
growth inhibition (GI) (CUTLL1 [9]): inactive
Activity (CUTLL1 [10]): Active
Activity (CUTLL1 [11]): inactive
Activity (CUTLL1 [12]): Active
growth inhibition (GI) (CUTLL1 [13]): inactive
Activity (CUTLL1 [14]): Active
Activity (CUTLL1 [15]): Active
Activity (CUTLL1 [16]): inactive
Activity (CUTLL1 [17]): inactive
Activity (CUTLL1 [18]): Active
Activity (CUTLL1 [19]): inactive
Activity (CUTLL1 [20]): inactive
Activity (CUTLL1 [21]): Active
EC50 [22]: ≥ 100 µM
Activity (CUTLL1 [23]): Active
Activity (CUTLL1 [24]): Active
Activity (CUTLL1 [25]): Active
growth inhibition (GI) (CUTLL1 [26]): inactive
Activity (CUTLL1 [27]): Active
growth inhibition (GI) (CUTLL1 [28]): inactive
Activity (CUTLL1 [29]): Active
Activity (CUTLL1 [30]): Active
Activity (CUTLL1 [31]): Active
Activity (CUTLL1 [32]): inactive
Activity (CUTLL1 [33]): inactive
Activity (CUTLL1 [34]): Active
Activity (CUTLL1 [35]): inactive
